Results: ChEMBL document CHEMBL1138931, “Synthesis and antimalarial efficacy of aza-fused rhodacyanines in vitro and in the P. berghei mouse model” (J Med Chem, 2006)

How the values were obtained:
[1] = system: Plasmodium falciparum; test: Antimalarial activity against chloroquine-resistant Plasmodium falciparum K1; type: functional, organism-based
Summary of the method: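 P. falciparum K1 (chloroquine-resistant) tested in vitro by the Desjardins method; activity given as EC50.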

[2] = system: L6; test: Cytotoxicity against rat L6 cell line; type: functional, cell-based
Summary of the method: (§1)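 Rat skeletal myoblast L-6 line used for cytotoxicity; EC50 determined. Antiplasmodial EC50 was measured against chloroquine-resistant P. falciparum strain K1 in vitro by the Desjardins method. Selectivity index = EC50(L-6)/EC50(P. falciparum K1).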

[3] = system: L6; test: Selectivity index, EC50 for L6 cells/EC50 for Plasmodium falciparum K1; type: functional; summary of the method: as §1
[4] = system: Plasmodium berghei; test: Suppression of Plasmodium berghei NK65 infected ICR mice (Mus musculus) at 10 mg/kg/day intraperitoneal dose over 4 days; type: functional
Summary of the method: (§2)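 Peters' 4-day suppressive test: ICR mice (five per group) infected with drug-sensitive P. berghei NK65, dosed daily for 4 days intraperitoneally or per os. Percent suppression = reduction of parasitemia in treated versus untreated infected control mice. Mice were observed after treatment to record mean survival days.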

[5] = system: Mus musculus; test: Activity in ICR mice (Mus musculus) infected with Plasmodium berghei NK65 after 4 days at 25 mg/kg/day, intraperitoneally assessed as mean survival days; type: functional; details: route intraperitoneal
Summary of the method: (§3)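 Peters' 4-day suppressive test; P. berghei NK65 (drug-sensitive) in groups of five ICR mice; compound given daily for 4 days, ip or po at the stated mg kg-1 day-1. Mice followed after treatment ends; mean survival days recorded against untreated infected controls.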

[6] = system: Plasmodium berghei; test: Suppression of Plasmodium berghei NK65 infected ICR mice (Mus musculus) at 100 mg/kg/day peroral dose over 4 days; type: functional; details: route oral; summary of the method: as §2
[7] = system: Mus musculus; test: Activity in ICR mice (Mus musculus) infected with Plasmodium berghei NK65 after 4 days at 10 mg/kg/day, intraperitoneally assessed as mean survival days; type: functional; details: route intraperitoneal; summary of the method: as §3
[8] = system: Mus musculus; test: Activity in ICR mice (Mus musculus) infected with Plasmodium berghei NK65 after 4 days at 100 mg/kg/day, perorally assessed as mean survival days; type: functional; details: route oral; summary of the method: as §3
[9] = system: Mus musculus; test: Activity in ICR mice (Mus musculus) infected with Plasmodium berghei NK65 after 4 days at 20 mg/kg/day, intraperitoneally assessed as mean survival days; type: functional; details: route intraperitoneal; summary of the method: as §3
[10] = system: Mus musculus; test: Activity in ICR mice (Mus musculus) infected with Plasmodium berghei NK65 after 4 days at 40 mg/kg/day, intraperitoneally assessed as mean survival days; type: functional; details: route intraperitoneal; summary of the method: as §3
[11] = system: Plasmodium berghei; test: Suppression of Plasmodium berghei NK65 infected ICR mice (Mus musculus) at 25 mg/kg/day intraperitoneal dose over 4 days; type: functional; summary of the method: as §2
[12] = system: Plasmodium berghei; test: Suppression of Plasmodium berghei NK65 infected ICR mice (Mus musculus) at 20 mg/kg/day intraperitoneal dose over 4 days; type: functional; summary of the method: as §2
[13] = system: Plasmodium berghei; test: Suppression of Plasmodium berghei NK65 infected ICR mice (Mus musculus) at 40 mg/kg/day intraperitoneal dose over 4 days; type: functional; summary of the method: as §2

SMILES	EC50 [1] [nM]	EC50 [2] [µM]	Selectivity index [3]	Activity [5] [days]	Activity [11] [%]	further results
C=CC[n+]1ccccc1/C=c1\s/c(=C2/Sc3ccccc3N2C)c(=O)n1C.Cc1ccc(S(=O)(=O)[O-])cc1	19	100	5000			Activity [4]: 27%
CCN1C(=O)/C(=C2\Sc3ccccc3N2C)S/C1=N\c1sc2cc(Cl)ccc2[n+]1C.[Cl-]				5.5		
CCN1C(=O)/C(=c2/s/c(=C3/C=CC=CN3C)c(=O)n2CC)S/C1=N\c1sc2cc(Cl)ccc2[n+]1C.[Cl-]	10	46	4600	25.3		Activity [6]: 41.7%; Activity [7]: 11.8 days; Activity [8]: 6.5 days; Activity [9]: 20.3 days; Activity [10]: 7 days
CCN1C(=O)/C(=c2/s/c(=C3/C=CC=CN3C)c(=O)n2CC)S/C1=N\c1sc2cc(OC)ccc2[n+]1C.[Cl-]				6.3	98.3	
CCN1C(=O)/C(=c2/s/c(=C3/C=Cc4ccccc4N3C)c(=O)n2CC)S/C1=N\c1sc2cc(Cl)ccc2[n+]1C.[Cl-]				7	49.7	
CCN1C(=O)/C(=c2/s/c(=C3/SCCN3C)c(=O)n2CC)S/C1=N\c1sc2cc(Cl)ccc2[n+]1C.[Cl-]	23	12	520	16		
CCN1C(=O)/C(=c2/s/c(=C3/SCCN3C)c(=O)n2CC)S/C1=N\c1sc2cc(OC)ccc2[n+]1C.[Cl-]				5	95	
C=CCN1C(=O)/C(=c2/s/c(=C3/C=CC=CN3C)c(=O)n2CC)S/C1=N\c1sc2cc(Cl)ccc2[n+]1C.[Cl-]				18	95.7	
CCN1C(=O)/C(=C2\C=Cc3ccccc3N2C)S/C1=N\c1sc2cc(Cl)ccc2[n+]1C.[Cl-]	4.4	11	2500			
CCN1C(=O)/C(=c2/s/c(=C3/C=Cc4ccccc4N3C)c(=O)n2CC)S/C1=N\c1cccc[n+]1C.[Cl-]				5.6	78.4	
CCN1C(=O)/C(=c2/s/c(=C3/C=CC=CN3C)c(=O)n2CC)S/C1=N\c1sc2ccccc2[n+]1C.[Cl-]	22	14	640	22	96.4	Activity [4]: 70.8%; Activity [12]: 92.4%; Activity [13]: 97.8%; Activity [7]: 9.8 days; Activity [9]: 19 days; Activity [10]: 7.8 days
CCN1C(=O)/C(=C2\C=Cc3ccccc3N2C)S/C1=N\c1cccc[n+]1C.[Cl-]	5.9	120	20000			
C=CCN1C(=O)/C(=c2/s/c(=C3/SCCN3C)c(=O)n2CC)S/C1=N\c1sc2cc(Cl)ccc2[n+]1C.[Cl-]				12.8	73.1	
CCn1c(=O)/c(=C2\C=CC=CN2C)s/c1=C1\S/C(=N\c2sc3cc(Cl)ccc3[n+]2C)N(C(C)C)C1=O.[Cl-]				7.7		
CCN(CC)CCCC(C)Nc1ccnc2cc(Cl)ccc12 (stereo not given) [CHLOROQUINE]	150					Activity [4]: 90.6%; Activity [7]: 22.7 days
CCN1C(=O)/C(=c2/s/c(=C3/C=CC=CN3C)c(=O)n2CC)S/C1=N\c1scc(-c2ccc(Cl)cc2)[n+]1C.[Cl-]				5.3	95.6	
CCN1C(=O)/C(=c2/s/c(=C3/C=CC=CN3C)c(=O)n2CC)S/C1=N\c1sc2cc(F)ccc2[n+]1C.[Cl-]				10.8	79.5	
